Experimental data: ChEMBL document CHEMBL3611968, “Reengineered tricyclic anti-cancer agents” (Bioorg Med Chem, 2015)
Active and inactive are the calls of the source. The rule behind the calls is not given here.

Assays:
[1] = target: Sodium-dependent noradrenaline transporter (Homo sapiens) (UniProt P23975); assay: Displacement of [3H]-nisoxetine from norepinephrine transporter (unknown origin) at 10 mM relative to control
How it was run: (§1)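 Competitive antagonist radioligand binding at monoamine transporters. Serotonin transporter is labelled with [³H]imipramine and norepinephrine transporter with [³H]nisoxetine. The compound was tested at three concentrations, and binding is expressed as percent inhibition of specific radioligand binding. Each value is the mean of two independent determinations.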

NCI-H1650 [2] = assay: Cytotoxicity against human NCI-H1650 cells assessed as growth inhibition after 48 hrs by MTT assay; format: functional; conditions: NCI-H1650, 48 h
How it was run: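 H1650 cells were exposed to drug for 48 h at five concentrations bracketing 1–40 μM in 10 μM steps, with MTT read-out. GI50 is given only where the data form a sigmoidal dose response.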

[3] = target: Sodium-dependent dopamine transporter (Homo sapiens) (UniProt Q01959); conditions: 1 mM
NCI-H1650 [4] = assay: Cell cycle arrest in human NCI-H1650 cells assessed as accumulation at sub-G1 phase at 1 to 40 uM by propidium iodide staining-based flow cytometric analysis; format: functional
[5] = target: Sodium-dependent noradrenaline transporter (Homo sapiens) (UniProt P23975); assay: Displacement of [3H]-nisoxetine from norepinephrine transporter (unknown origin) at 0.1 mM relative to control; how it was run: as §1
[6] = target: Sodium-dependent dopamine transporter (Homo sapiens) (UniProt Q01959); conditions: 10 mM
[7] = target: Sodium-dependent noradrenaline transporter (Homo sapiens) (UniProt P23975); assay: Displacement of [3H]-nisoxetine from norepinephrine transporter (unknown origin) at 1 mM relative to control; how it was run: as §1
[8] = target: Sodium channel protein type 5 subunit alpha (Homo sapiens, UniProt Q14524); assay: Inhibition of Nav1.5 channel (unknown origin) expressed in HEK293 cells at […] by patch clamp assay; format: cell-based
Sequence of Sodium channel protein type 5 subunit alpha (Q14524 whole entry): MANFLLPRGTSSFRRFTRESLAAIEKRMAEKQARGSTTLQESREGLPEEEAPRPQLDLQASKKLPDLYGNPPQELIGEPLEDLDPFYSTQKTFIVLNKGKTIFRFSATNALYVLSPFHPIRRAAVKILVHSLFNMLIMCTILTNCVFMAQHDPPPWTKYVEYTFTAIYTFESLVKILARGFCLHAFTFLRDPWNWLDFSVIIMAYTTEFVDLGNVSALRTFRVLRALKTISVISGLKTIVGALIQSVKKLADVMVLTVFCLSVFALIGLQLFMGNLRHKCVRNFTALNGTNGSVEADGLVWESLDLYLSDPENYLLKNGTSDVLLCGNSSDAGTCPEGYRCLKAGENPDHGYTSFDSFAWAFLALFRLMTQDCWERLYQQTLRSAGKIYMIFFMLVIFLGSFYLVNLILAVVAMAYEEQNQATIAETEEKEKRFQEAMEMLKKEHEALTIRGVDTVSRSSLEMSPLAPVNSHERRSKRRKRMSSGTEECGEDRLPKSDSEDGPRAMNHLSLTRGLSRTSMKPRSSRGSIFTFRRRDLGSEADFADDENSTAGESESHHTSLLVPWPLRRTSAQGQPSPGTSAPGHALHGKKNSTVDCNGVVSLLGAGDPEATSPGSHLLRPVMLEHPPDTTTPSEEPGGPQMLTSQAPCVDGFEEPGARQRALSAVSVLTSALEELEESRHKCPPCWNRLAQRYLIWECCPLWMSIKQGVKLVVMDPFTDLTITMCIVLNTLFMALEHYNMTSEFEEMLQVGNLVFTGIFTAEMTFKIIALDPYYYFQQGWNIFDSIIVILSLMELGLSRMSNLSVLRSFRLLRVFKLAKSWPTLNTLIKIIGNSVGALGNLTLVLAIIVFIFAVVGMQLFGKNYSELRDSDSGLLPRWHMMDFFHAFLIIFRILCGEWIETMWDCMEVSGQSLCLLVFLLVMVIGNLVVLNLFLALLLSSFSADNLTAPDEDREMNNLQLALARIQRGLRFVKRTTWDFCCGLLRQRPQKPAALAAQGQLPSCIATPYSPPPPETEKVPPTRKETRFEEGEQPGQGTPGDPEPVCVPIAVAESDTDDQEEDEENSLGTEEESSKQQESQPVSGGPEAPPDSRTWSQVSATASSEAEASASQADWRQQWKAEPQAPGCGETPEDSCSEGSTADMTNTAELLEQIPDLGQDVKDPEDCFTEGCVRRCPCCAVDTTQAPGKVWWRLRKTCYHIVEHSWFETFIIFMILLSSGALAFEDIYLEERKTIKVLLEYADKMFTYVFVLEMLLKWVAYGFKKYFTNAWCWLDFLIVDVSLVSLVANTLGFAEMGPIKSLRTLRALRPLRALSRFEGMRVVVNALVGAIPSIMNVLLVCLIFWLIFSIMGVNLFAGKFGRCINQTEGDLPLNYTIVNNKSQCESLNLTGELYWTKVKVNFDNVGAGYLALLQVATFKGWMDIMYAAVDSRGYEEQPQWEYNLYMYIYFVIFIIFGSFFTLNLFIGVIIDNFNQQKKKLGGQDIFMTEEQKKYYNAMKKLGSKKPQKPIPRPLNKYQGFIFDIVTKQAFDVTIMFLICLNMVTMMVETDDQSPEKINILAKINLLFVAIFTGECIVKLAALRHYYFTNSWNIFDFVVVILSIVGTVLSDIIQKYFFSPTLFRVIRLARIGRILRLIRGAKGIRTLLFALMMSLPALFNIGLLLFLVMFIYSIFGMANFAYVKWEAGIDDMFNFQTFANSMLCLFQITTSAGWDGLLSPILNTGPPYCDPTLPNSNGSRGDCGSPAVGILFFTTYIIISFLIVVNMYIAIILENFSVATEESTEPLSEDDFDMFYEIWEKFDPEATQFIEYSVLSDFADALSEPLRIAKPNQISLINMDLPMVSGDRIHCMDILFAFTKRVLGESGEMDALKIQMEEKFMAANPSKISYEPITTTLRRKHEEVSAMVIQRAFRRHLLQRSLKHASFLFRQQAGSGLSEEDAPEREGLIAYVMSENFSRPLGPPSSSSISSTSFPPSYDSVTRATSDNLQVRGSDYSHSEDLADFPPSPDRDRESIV

Sequence of Sodium-dependent noradrenaline transporter (Homo sapiens) (P23975 whole entry): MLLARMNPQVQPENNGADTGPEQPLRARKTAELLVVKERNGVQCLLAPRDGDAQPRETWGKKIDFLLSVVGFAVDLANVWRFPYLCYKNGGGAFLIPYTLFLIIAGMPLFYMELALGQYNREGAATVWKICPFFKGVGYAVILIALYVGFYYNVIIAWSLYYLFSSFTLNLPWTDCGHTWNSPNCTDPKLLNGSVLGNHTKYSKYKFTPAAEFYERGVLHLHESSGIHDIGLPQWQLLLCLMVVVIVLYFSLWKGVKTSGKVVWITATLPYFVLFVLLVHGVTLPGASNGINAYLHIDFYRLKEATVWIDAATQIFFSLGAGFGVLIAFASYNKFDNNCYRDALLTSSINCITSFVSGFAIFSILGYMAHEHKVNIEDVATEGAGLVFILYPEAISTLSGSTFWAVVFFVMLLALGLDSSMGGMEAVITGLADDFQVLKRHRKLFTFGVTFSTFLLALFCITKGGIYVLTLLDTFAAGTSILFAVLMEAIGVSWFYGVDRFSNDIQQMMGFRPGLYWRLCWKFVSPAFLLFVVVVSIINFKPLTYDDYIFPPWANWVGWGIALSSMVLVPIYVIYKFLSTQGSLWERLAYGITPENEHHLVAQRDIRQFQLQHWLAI
Sequence of Sodium-dependent dopamine transporter (Homo sapiens) (Q01959 whole entry): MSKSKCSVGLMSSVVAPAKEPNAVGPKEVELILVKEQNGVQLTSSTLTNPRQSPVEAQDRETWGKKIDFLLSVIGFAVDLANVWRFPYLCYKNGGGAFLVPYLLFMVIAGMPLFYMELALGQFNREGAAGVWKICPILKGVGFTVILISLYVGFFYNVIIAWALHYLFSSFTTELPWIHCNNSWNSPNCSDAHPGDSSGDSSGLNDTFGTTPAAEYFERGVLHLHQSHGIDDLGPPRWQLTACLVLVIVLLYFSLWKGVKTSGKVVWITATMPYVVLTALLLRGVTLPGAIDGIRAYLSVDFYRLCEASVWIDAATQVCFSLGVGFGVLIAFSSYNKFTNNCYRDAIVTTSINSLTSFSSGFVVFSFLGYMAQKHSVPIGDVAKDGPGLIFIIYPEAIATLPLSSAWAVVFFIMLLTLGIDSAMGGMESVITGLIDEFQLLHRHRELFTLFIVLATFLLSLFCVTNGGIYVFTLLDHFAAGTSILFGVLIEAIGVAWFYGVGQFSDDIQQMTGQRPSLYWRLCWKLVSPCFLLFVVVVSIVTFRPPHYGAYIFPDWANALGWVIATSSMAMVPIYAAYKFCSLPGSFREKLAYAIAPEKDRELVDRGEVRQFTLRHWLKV

**Q.** With `CN(C)CCCN1c2ccccc2CCc2ccc(Cl)cc21` [CLOMIPRAMINE] as the compound, how does the inhibition [1] read?
**A.** Its inhibition is 100%.

**Q.** And the GI50 (NCI-H1650 [2])?
**A.** The GI50 was greater than 40 µM.

**Q.** And the inhibition [3]?
**A.** The inhibition was 14%.

**Q.** What about the Activity (NCI-H1650 [4]) of the same compound?
**A.** Its Activity is “Active”.

**Q.** What about the inhibition [5] of the same compound?
**A.** Its inhibition is 5%.

**Q.** What about the inhibition [6] of the same compound?
**A.** The inhibition was 60%.

**Q.** What about the inhibition [7] of the same compound?
**A.** Its inhibition is 90%.

**Q.** What about the “inhibition (INH)” value [8] of the same compound?
**A.** The value was “Active”.
